Assay results taken from ChEMBL document CHEMBL4316593 (Eur J Med Chem, 2019).
The source made the active and inactive calls. The rule behind the calls is not given here.

Key:
U-87 MG [1] = experiment: Cell cycle arrest in human U87 cells assessed as accumulation at G1 phase at cytotoxic IC50 measured after 48 hrs by propidium iodide staining based fluorescence cell imaging analysis (reference value: 39.7%); assay type: functional, U-87MG ATCC
Summary of the method: (§1)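 Cell cycle by PI staining. Cells seeded at 1×10^6 and grown overnight at 37°C, 5% CO₂, then exposed for 48hrs at their IC₅₀ concentration, with DMSO and cisplatin controls. Cells were trypsinized, washed in cold PBS and fixed in 70% ethanol at 4°C for 30 min. They were stained with PI in Triton X-100/RNase for 15 min at 37°C and imaged by fluorescence microscopy. Reported as mean ± S.E.M of triplicates.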

LN-229 [2] = experiment: Cytotoxicity against human LN229 cells assessed as reduction in cell proliferation up to 200 uM by trypan blue dye-based cell counting analysis; assay type: functional; settings: TDE = time-dependent effect
U-87 MG [3] = experiment: Induction of apoptosis in human U87 cells assessed as change in MAPK8 gene expression at cytotoxic IC50 measured after 48 hrs […] relative to control; assay type: functional, U-87MG ATCC
Summary of the method: (§2)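 U87 cells grown in MEM with 10% FBS at 37°C, 5% CO2. Cells exposed to IC50 of test compound for 48 hrs, alongside untreated and cisplatin controls, each condition in triplicate. RNA isolated and profiled; differential expression called with DESeq2 (q-value < 0.05, fold change > 1.5), fold change versus untreated.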

U-87 MG [4] = experiment: Induction of apoptosis in human U87 cells assessed as change in ITPR1 gene expression at cytotoxic IC50 measured after 48 hrs […] relative to control; assay type: functional, U-87MG ATCC; summary of the method: as §2
[5] = Inhibition of RTK/PI3K/AKT/mTOR signaling in human U87 cells assessed as up regulation of SLC45A3 gene expression at cytotoxic IC50 measured after 48 hrs relative to control; assay type: cell-based; settings: U-87MG ATCC
U-87 MG [6] = experiment: Induction of DNA damage in human U87 cells assessed as change in DTL gene expression at cytotoxic IC50 measured after 48 hrs […] relative to control; assay type: functional, U-87MG ATCC
Summary of the method: (§3)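 U87 expression profiling. Cells incubated 48hrs at 37°C, 5% CO₂ with the IC₅₀ concentration, alongside a cisplatin and an untreated control, in triplicate. RNA was isolated by one common protocol and profiled. DEGs were called with DESeq2 (q < 0.05, fold change > 1.5) and expressed as fold change versus untreated.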

[7] = Inhibition of RTK/PI3K/AKT/mTOR signaling in human U87 cells assessed as down regulation of NFIL3 gene expression at cytotoxic IC50 measured after 48 hrs relative to control; assay type: cell-based; settings: U-87MG ATCC
Summary of the method: (§4)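 Cells were exposed for 48hrs at 37°C in humidified 5% CO₂ to the compound at its previously determined IC₅₀, with Cisplatin at its IC₅₀ and an untreated negative control alongside. Each condition was run in triplicate. RNA was isolated from all samples by the same protocol. Genes were called differentially expressed by DESeq2 at q-value < 0.05 and fold change > 1.5.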

[8] = Inhibition of RTK/PI3K/AKT/mTOR signaling in human U87 cells assessed as up regulation of phosphofructokinase, platelet gene expression at cytotoxic IC50 measured after 48 hrs relative to control; assay type: cell-based
[9] = Inhibition of RTK/PI3K/AKT/mTOR signaling in human U87 cells assessed as up regulation of isoleucyl-tRNA synthetase gene expression at cytotoxic IC50 measured after 48 hrs relative to control; assay type: cell-based; settings: U-87MG ATCC
U-87 MG [10] = experiment: Cell cycle arrest in human U87 cells assessed as change in ESPL1 gene expression at cytotoxic IC50 measured after 48 hrs […] relative to control; assay type: functional, U-87MG ATCC; summary of the method: as §3
[11] = Inhibition of RTK/PI3K/AKT/mTOR signaling in human U87 cells assessed as down regulation of DAGLB gene expression at cytotoxic IC50 measured after 48 hrs relative to control; assay type: cell-based; settings: U-87MG ATCC; summary of the method: as §2
[12] = Inhibition of RTK/PI3K/AKT/mTOR signaling in human U87 cells assessed as up regulation of ETS variant 1 gene expression at cytotoxic IC50 measured after 48 hrs relative to control; assay type: cell-based; settings: U-87MG ATCC; summary of the method: as §4
[13] = Inhibition of RTK/PI3K/AKT/mTOR signaling in human U87 cells assessed as down regulation of SOD2 gene expression at cytotoxic IC50 measured after 48 hrs relative to control; assay type: cell-based; settings: U-87MG ATCC; summary of the method: as §4
U-87 MG [14] = experiment: Induction of DNA damage in human U87 cells assessed as change in PIDD1 gene expression at cytotoxic IC50 measured after 48 hrs […] relative to control; assay type: functional, U-87MG ATCC; summary of the method: as §3
[15] = Inhibition of RTK/PI3K/AKT/mTOR signaling in human U87 cells assessed as up regulation of MORC family CW-type zinc finger 2 gene expression at cytotoxic IC50 measured after 48 hrs relative to control; assay type: cell-based; settings: U-87MG ATCC; summary of the method: as §4
U-87 MG [16] = experiment: Induction of apoptosis in human U87 cells assessed as change in CAPN2 gene expression at cytotoxic IC50 measured after 48 hrs […] relative to control; assay type: functional, U-87MG ATCC; summary of the method: as §2
LN-229 [17] = experiment: Cell cycle arrest in human LN229 cells assessed as accumulation at G1/S-phase at cytotoxic IC50 measured after 48 hrs by propidium iodide staining based fluorescence cell imaging analysis; assay type: functional; summary of the method: as §1
[18] = Inhibition of RTK/PI3K/AKT/mTOR signaling in human U87 cells assessed as down regulation of NXF1 gene expression at cytotoxic IC50 measured after 48 hrs relative to control; assay type: cell-based; settings: U-87MG ATCC; summary of the method: as §4
[19] = Inhibition of RTK/PI3K/AKT/mTOR signaling in human U87 cells assessed as down regulation of XPO6 gene expression at cytotoxic IC50 measured after 48 hrs relative to control; assay type: cell-based; settings: U-87MG ATCC; summary of the method: as §4
[20] = Inhibition of RTK/PI3K/AKT/mTOR signaling in human U87 cells assessed as up regulation of COX19, cytochrome c oxidase assembly factor gene expression at cytotoxic IC50 measured after 48 hrs relative to control; assay type: cell-based; settings: U-87MG ATCC; summary of the method: as §4
[21] = Inhibition of RTK/PI3K/AKT/mTOR signaling in human U87 cells assessed as up regulation of TOMM22 gene expression at cytotoxic IC50 measured after 48 hrs relative to control; assay type: cell-based; settings: U-87MG ATCC
[22] = Inhibition of RTK/PI3K/AKT/mTOR signaling in human U87 cells assessed as down regulation of POP4 gene expression at cytotoxic IC50 measured after 48 hrs relative to control; assay type: cell-based; settings: U-87MG ATCC; summary of the method: as §4
[23] = Inhibition of RTK/PI3K/AKT/mTOR signaling in human U87 cells assessed as down regulation of CHST3 gene expression at cytotoxic IC50 measured after 48 hrs relative to control; assay type: cell-based; settings: U-87MG ATCC; summary of the method: as §2
[24] = Inhibition of RTK/PI3K/AKT/mTOR signaling in human U87 cells assessed as down regulation of DEF8 gene expression at cytotoxic IC50 measured after 48 hrs relative to control; assay type: cell-based; settings: U-87MG ATCC; summary of the method: as §2
[25] = Inhibition of RTK/PI3K/AKT/mTOR signaling in human U87 cells assessed as down regulation of NLRC5 gene expression at cytotoxic IC50 measured after 48 hrs relative to control; assay type: cell-based; settings: U-87MG ATCC; summary of the method: as §4
[26] = Inhibition of RTK/PI3K/AKT/mTOR signaling in human U87 cells assessed as up regulation of solute carrier family 12 member 9 gene expression at cytotoxic IC50 measured after 48 hrs relative to control; assay type: cell-based; settings: U-87MG ATCC
U-87 MG [27] = experiment: Cell cycle arrest in human U87 cells assessed as change in CDKN1A gene expression at cytotoxic IC50 measured after 48 hrs […] relative to control; assay type: functional, U-87MG ATCC; summary of the method: as §3

CC(=O)C(=NNc1ccccc1C#N)C(C)=O
Activity (U-87 MG [1]): 47.7%
Activity (LN-229 [2]): Tde
log2FC (U-87 MG [3]): -1.076
log2FC (U-87 MG [4]): -3.437
log2FC [5]: 1.61
fold change (FC) (U-87 MG [6]): 1.519
log2FC [7]: -0.44
log2FC [8]: 0.662
log2FC [9]: 1.04
fold change (FC) (U-87 MG [10]): 2.307
log2FC [11]: -0.876
log2FC [12]: 1.09
log2FC [13]: -0.617
fold change (FC) (U-87 MG [14]): 2.467
log2FC [15]: 0.946
log2FC (U-87 MG [16]): -1.189
Activity (LN-229 [17]): Active
log2FC [18]: -1.44
log2FC [19]: -0.363
log2FC [20]: 1.33
log2FC [21]: 0.475
log2FC [22]: -0.816
log2FC [23]: -1.06
log2FC [24]: -0.591
log2FC [25]: -1.26
log2FC [26]: 0.907
fold change (FC) (U-87 MG [27]): 1.296
